Results as given in ChEMBL document CHEMBL5335786, “Bioorthogonal activation of prodrugs, for the potential treatment of breast cancer, using the Staudinger reaction” (RSC Med Chem, 2023).
Activity calls are given as the source filed them. The calls are words filed in the database; no cut-off is given here.

Tests used:
[1] = tested on: MCF7; test: Anticancer activity against human MCF7 cells assessed as cell viability at 50 uM by MTT assay relative to control; format: functional; conditions: read-out: Activity
[2] = tested on: MCF7; test: Induction of azide reporter generation in human MCF7 cells at 50 uM incubated for 72 hrs by Western blot analysis; format: functional, cell-based
Procedure, shortened: (§1)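 Cells seeded at 4 × 10⁴ per mL (MCF-7, RPMI/5% FBS) or 1 × 10⁴ per mL (L929, DMEM/10% FBS) and fed azido sugar at 37 °C for 72 h. RIPA lysates were cleared, protein-normalised and reacted with 0.5 μM phosphine-PEG3-biotin for 12 h at RT. 20 μg protein run on 8% SDS-PAGE, transferred to PVDF, blocked in BSA/TBST, probed overnight at 4 °C with streptavidin-HRP, ECL detection.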

[3] = tested on: L929; test: Induction of azide reporter generation in mouse L929 cells at 50 uM incubated for 72 hrs by Western blot analysis; format: functional, cell-based; procedure, shortened: as §1
[4] = tested on: MCF7; test: Induction of azide reporter generation in human MCF7 cells at 50 uM incubated for 72 hrs by confocal laser microscopy; format: functional, cell-based
Procedure, shortened: (§2)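 Cells seeded at 4 × 10⁴ per mL (MCF-7) or 1 × 10⁴ per mL (L929) in glass-bottom dishes and kept with azido sugar at 37 °C for 72 h. Washed cells were labelled with 20 μM DBCO-Cy5 for 1 h at 37 °C, formaldehyde-fixed and DAPI-mounted. Confocal imaging; mean fluorescence intensity quantified; mean ± SEM, n = 3.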

[5] = tested on: L929; test: Induction of azide reporter generation in mouse L929 cells at 50 uM incubated for 72 hrs by confocal laser microscopy; format: functional, cell-based; procedure, shortened: as §2
[6] = tested on: MCF7; test: Anticancer activity against Tetra-O-acetyl-azidomannosamine engineered human MCF7 cells incubated for 72 hrs by MTT assay; format: functional, cell-based; conditions: MCF7, 72 h
Procedure, shortened: (§3)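 MCF-7 cells grown in RPMI 1640 with 5% FBS at 37 °C, 5% CO2. Cells were pre-labelled with 50 μM Ac4ManNAz for 72 h, then seeded at 4 × 10⁴ cells per mL. After 24 h they were exposed to prodrug at 0.001–10 μM for 72 h. MTT (0.5 mg mL⁻¹, 4 h) was added, formazan dissolved in DMSO, A570 read. Untreated cells served as control. Triplicates; IC50 from fitted curve; mean ± SEM.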

[7] = Cytotoxicity against Tetra-O-acetyl-azidomannosamine engineered mouse L929 cells incubated for 72 hrs by MTT assay; format: toxicity, cell-based; conditions: L929 cells engineered with Tetra-O-acetyl-azidomannosamine
Procedure, shortened: as §3, with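 “L929 cells” for “MCF-7 cells”, “in DMEM” for “in RPMI 1640”, “with 10%” for “with 5%”, “at 1” for “at 4”, “× 10⁵” for “× 10⁴”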

[8] = Selectivity index, ratio of IC50 for mouse L929 cells to IC50 for human MCF7 cells; format: toxicity; conditions: L929 cells and MCF7 cells, read-out: Ratio IC50
Procedure, shortened: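 MTT assay on MCF-7 (RPMI, 5% FBS) and L929 (DMEM, 10% FBS) at 37 °C, 5% CO2. Some cells were first given 50 μM azido-sugar for 72 h. Cells were seeded at 4 × 10⁴ or 1 × 10⁵ cells/mL for 24 h, then treated with 0.001–10 μM for 72 h. MTT 0.5 mg/mL, 4 h, DMSO, A570; untreated control; triplicate; IC50 from fitted curves; ratio L929/MCF-7.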

IC50 [6] [µM] | SMILES | viability at 50 µM [1] [%] | Activity [2] | Activity [3] | Activity [4] | Activity [5] | IC50 at 72 h [7] [µM] | selectivity ratio [8]
 | CC(=O)OC[C@H]1OC(OC(C)=O)[C@@H](NC(=O)CN=[N+]=[N-])[C@@H](OC(C)=O)[C@@H]1OC(C)=O (some centres undefined) | 100 | Active | Active | Active | Active |  | 
 | CC(=O)N[C@H]1[C@H]([C@H](O)[C@H](O)CN=[N+]=[N-])OC(O)(C(=O)O)C[C@@H]1O (single isomer, unassigned) | 100 | Active | inactive | Active | inactive |  | 
 | CC(=O)N[C@H]1[C@H]([C@H](OC(C)=O)[C@@H](CN=[N+]=[N-])OC(C)=O)O[C@@](OC(C)=O)(C(=O)O)C[C@@H]1OC(C)=O | 100 | Active | inactive | Active | inactive |  | 
0.2 | COc1cccc2c1C(=O)c1c(O)c3c(c(O)c1C2=O)C[C@@](O)(C(=O)CO)C[C@@H]3OC1C[C@@H](NC(=O)c2ccccc2P(c2ccccc2)c2ccccc2)[C@@H](O)[C@@H](C)O1 (some centres undefined) |  |  |  |  |  | 7.7 | 2
 | O=C(Nc1ccc(N(CCCl)CCCl)cc1)c1ccccc1P(c1ccccc1)c1ccccc1 |  |  |  |  |  |  | 2
